Where only a bound is given, the exact number is not on record here.

We go through 39 compounds from ChEMBL document CHEMBL4765308, “N-alkylpiperidine carbamates as potential anti-Alzheimer's agents” (Eur J Med Chem, 2020).

The target in one experiment is Acetylcholinesterase (Homo sapiens, UniProt P22303). Put plainly: Inhibition of human AChE using acetylthiocholine iodide as substrate preincubated with enzyme for 30 mins followed by substrate addition by Ellman's method. (DTNB colorimetry detects thiols as they appear.)
For a further experiment, the target named is Cholinesterase (Homo sapiens, UniProt P06276). Put plainly: Inhibition of human BuchE using butyrylthiocholine iodide as substrate preincubated for 30 mins followed by substrate addition by Ellman's method.
In experiment [1] the target is T1, Amine oxidase [flavin-containing] A (Homo sapiens, UniProt P21397).
T1 sequence (P21397 whole entry): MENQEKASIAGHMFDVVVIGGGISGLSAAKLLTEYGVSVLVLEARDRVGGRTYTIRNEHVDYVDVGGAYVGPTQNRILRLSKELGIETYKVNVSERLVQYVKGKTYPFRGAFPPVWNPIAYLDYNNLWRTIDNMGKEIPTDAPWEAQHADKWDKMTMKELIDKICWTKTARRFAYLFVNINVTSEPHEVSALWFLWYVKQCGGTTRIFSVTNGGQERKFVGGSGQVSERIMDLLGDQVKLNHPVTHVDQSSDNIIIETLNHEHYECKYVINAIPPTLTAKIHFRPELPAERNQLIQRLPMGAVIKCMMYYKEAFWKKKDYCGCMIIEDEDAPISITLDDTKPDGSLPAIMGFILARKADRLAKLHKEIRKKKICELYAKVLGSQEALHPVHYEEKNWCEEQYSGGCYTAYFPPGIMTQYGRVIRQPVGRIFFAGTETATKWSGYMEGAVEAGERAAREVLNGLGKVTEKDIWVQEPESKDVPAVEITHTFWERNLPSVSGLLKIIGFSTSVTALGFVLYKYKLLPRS
Put plainly: Inhibition of human recombinant microsomal MAO-A expressed in baculovirus-infected BTI-TN-5B1-4 cells assessed as inhibition of H2O2 production using p-tyramine as substrate preincubated for 15 mins followed by substrate addition by Amplex Red reagent based fluorescence analysis.

For experiment [2], the target named is T2, Amine oxidase [flavin-containing] B (Homo sapiens, UniProt P27338).
T2 sequence (P27338 whole entry): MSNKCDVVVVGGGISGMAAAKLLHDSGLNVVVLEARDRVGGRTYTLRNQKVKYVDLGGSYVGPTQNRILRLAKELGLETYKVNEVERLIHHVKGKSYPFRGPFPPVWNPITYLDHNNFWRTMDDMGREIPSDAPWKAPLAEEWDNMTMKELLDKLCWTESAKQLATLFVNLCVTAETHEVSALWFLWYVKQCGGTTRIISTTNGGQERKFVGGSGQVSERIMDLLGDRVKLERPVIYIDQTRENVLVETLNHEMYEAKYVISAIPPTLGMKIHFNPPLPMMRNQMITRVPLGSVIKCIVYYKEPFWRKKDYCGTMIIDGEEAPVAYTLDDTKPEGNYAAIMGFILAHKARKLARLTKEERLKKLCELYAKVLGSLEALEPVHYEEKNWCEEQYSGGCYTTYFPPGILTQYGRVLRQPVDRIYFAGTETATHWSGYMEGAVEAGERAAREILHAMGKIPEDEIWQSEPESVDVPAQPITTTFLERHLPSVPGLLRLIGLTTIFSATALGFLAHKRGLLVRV
Put plainly: Inhibition of human recombinant microsomal MAO-B expressed in baculovirus-infected BTI-TN-5B1-4 cells assessed as inhibition of H2O2 production using p-tyramine as substrate preincubated for 15 mins followed by substrate addition by Amplex Red reagent based fluorescence analysis. The method in brief:
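Recombinant human MAO-A or MAO-B (insect-cell microsomes) preincubated with compound 15 min at 37 °C in 50 mM sodium phosphate, pH 7.4, 0.05% Triton X-114. Reaction started with 1 mM p-tyramine, 250 µM Amplex Red and 2 U/mL HRP (final concentrations). Resorufin fluorescence (ex 530/em 590 nm) followed for 20 min at 37 °C, duplicates. Blank-corrected residual activity; IC50 from a four-parameter Hill fit.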

Acetylcholinesterase, sequence (P22303 whole entry): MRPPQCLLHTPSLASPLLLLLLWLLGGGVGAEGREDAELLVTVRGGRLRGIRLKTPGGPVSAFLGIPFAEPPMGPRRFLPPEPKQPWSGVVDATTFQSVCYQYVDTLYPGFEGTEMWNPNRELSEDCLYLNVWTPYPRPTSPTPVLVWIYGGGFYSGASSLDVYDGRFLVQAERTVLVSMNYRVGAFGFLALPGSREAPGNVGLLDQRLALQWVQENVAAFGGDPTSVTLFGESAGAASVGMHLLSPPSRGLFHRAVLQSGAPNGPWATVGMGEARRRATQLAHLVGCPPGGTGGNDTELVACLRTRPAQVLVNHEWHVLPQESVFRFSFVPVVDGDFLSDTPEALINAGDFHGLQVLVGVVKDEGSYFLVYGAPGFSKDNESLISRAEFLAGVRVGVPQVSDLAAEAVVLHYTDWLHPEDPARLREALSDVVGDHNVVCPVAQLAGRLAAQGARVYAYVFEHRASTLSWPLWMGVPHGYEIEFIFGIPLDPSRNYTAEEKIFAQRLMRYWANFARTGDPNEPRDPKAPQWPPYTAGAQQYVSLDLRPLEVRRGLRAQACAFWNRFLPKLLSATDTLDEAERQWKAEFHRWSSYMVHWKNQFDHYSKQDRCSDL
Cholinesterase, sequence (P06276 whole entry): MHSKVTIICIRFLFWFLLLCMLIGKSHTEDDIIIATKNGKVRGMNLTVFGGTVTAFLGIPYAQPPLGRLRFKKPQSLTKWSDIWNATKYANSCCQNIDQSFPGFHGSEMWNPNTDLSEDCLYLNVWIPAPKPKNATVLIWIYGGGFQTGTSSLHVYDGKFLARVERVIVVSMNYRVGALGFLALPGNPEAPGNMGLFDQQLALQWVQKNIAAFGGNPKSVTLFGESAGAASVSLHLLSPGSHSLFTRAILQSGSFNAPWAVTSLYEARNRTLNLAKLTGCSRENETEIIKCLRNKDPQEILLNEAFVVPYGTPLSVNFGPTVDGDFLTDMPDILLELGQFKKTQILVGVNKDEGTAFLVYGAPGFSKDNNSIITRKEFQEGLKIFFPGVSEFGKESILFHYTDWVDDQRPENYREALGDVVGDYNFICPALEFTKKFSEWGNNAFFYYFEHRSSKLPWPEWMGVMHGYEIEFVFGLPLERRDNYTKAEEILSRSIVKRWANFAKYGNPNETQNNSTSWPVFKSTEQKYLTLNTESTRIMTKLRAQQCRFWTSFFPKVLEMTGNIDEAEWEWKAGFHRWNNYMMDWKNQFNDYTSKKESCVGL

As a reminder, the IC50 is the concentration at which inhibition is half-maximal. In the case of `C#CCN1CCC(COC(=O)Nc2ccc(C(C)C)cc2)CC1`, the IC50 at Acetylcholinesterase is over 100 µM; at Cholinesterase, 24.3 µM; in experiment [1], over 100 µM; in experiment [2], 0.316 µM.
For the compound `OCC1CCN(C2Cc3ccccc3C2)CC1`, the IC50 (against Acetylcholinesterase; against Cholinesterase; in experiment [1]; in experiment [2]) was over 100 µM each time.
On to `C#CCN1CCC(COC(=O)N(C)CC)CC1`, for which the IC50 (against Acetylcholinesterase; against Cholinesterase; in experiment [1]; in experiment [2]) was over 100 µM in each case.
`C#CCN1CCC(CO)CC1`: the IC50 (against Acetylcholinesterase; against Cholinesterase; in experiment [1]; in experiment [2]) was over 100 µM throughout.
Turning to `C#CCN1CCCC(COC(=O)N(C)CC)C1` (stereo unspecified), the IC50 (against Acetylcholinesterase; against Cholinesterase; in experiment [1]; in experiment [2]) was over 100 µM throughout.
In the case of `OCC1CCCN(Cc2ccccc2)C1` (stereo unspecified), the IC50 (at Acetylcholinesterase; on Cholinesterase; in experiment [1]; in experiment [2]) was over 100 µM in each case.
For `CC(C)c1ccc(NC(=O)OC2CCN(C3Cc4ccccc4C3)CC2)cc1`, the IC50 is 2.31 µM against Acetylcholinesterase, over 100 µM on Cholinesterase, over 100 µM in experiment [1] and over 100 µM in experiment [2].
On to `O=C(Nc1ccccc1)OC1CCN(Cc2ccccc2)CC1`, for which the IC50 was over 100 µM against Acetylcholinesterase, 6.55 µM against Cholinesterase, over 100 µM in experiment [1] and over 100 µM in experiment [2].
On to `CC(C)c1ccc(NC(=O)OCC2CCCN(C3Cc4ccccc4C3)C2)cc1` (stereo unspecified), for which the IC50 is 18.7 µM at Acetylcholinesterase, 0.442 µM against Cholinesterase, over 100 µM in experiment [1] and over 100 µM in experiment [2].
As for `OC1CCN(Cc2ccccc2)CC1`, the IC50 (against Acetylcholinesterase; against Cholinesterase; in experiment [1]; in experiment [2]) was over 100 µM each time.
On to `CC(C)c1ccc(NC(=O)OCC2CCN(C3Cc4ccccc4C3)CC2)cc1`, for which the IC50 against Acetylcholinesterase is 4.08 µM; at Cholinesterase, over 100 µM; in experiment [1] it was over 100 µM; in experiment [2], over 100 µM.
As to `CC(C)c1ccc(NC(=O)OC2CCCN(C3Cc4ccccc4C3)C2)cc1` (stereo unspecified), the IC50 at Acetylcholinesterase is 7.91 µM; against Cholinesterase, over 100 µM; in experiment [1], over 100 µM; in experiment [2], over 100 µM.
Turning to `OC1CCCN(Cc2ccccc2)C1` (stereo unspecified), the IC50 (on Acetylcholinesterase; against Cholinesterase; in experiment [1]; in experiment [2]) was over 100 µM throughout.
With `O=C(Nc1ccccc1)OCC1CCCN(Cc2ccccc2)C1` (stereo unspecified), the IC50 against Acetylcholinesterase is 67.1 µM; against Cholinesterase, 0.52 µM; in experiment [1] it was over 100 µM; in experiment [2] it was 39.5 µM.
For `CC(C)c1ccc(NC(=O)OCC2CCCN(Cc3ccccc3)C2)cc1` (stereo unspecified) the same measures were 15.1 µM, 0.118 µM, over 100 µM and over 100 µM.
`CCN(C)C(=O)OCC1CCCN(Cc2ccccc2)C1` (stereo unspecified): the IC50 is 96.6 µM on Acetylcholinesterase, 7.23 µM against Cholinesterase, over 100 µM in experiment [1] and over 100 µM in experiment [2].
For the compound `C#CCN1CCCC(OC(=O)Nc2ccccc2)C1` (stereo unspecified), the IC50 is over 100 µM against Acetylcholinesterase, 84.5 µM on Cholinesterase, over 100 µM in experiment [1] and over 100 µM in experiment [2].
`OCC1CCCN(C2Cc3ccccc3C2)C1` (stereo unspecified): the IC50 (at Acetylcholinesterase; on Cholinesterase; in experiment [1]; in experiment [2]) was over 100 µM throughout.
For `C#CCN1CCC(OC(=O)Nc2ccccc2)CC1`, the IC50 against Acetylcholinesterase is over 100 µM; on Cholinesterase it was 19.1 µM; in experiment [1], over 100 µM; in experiment [2], over 100 µM.
In the case of `CCN(C)C(=O)OC1CCN(C2Cc3ccccc3C2)CC1`, the IC50 is over 100 µM at Acetylcholinesterase, 40.8 µM at Cholinesterase, over 100 µM in experiment [1] and over 100 µM in experiment [2].
For `C#CCN1CCC(OC(=O)N(C)CC)CC1`, the IC50 at Acetylcholinesterase was over 100 µM; against Cholinesterase, 11.4 µM; in experiment [1] it was over 100 µM; in experiment [2], over 100 µM.
Consider `C#CCN1CCCC(COC(=O)Nc2ccc(C(C)C)cc2)C1` (stereo unspecified), for which the IC50 on Acetylcholinesterase is over 100 µM; on Cholinesterase it was 17.8 µM; in experiment [1], over 100 µM; in experiment [2], 2.86 µM.
For `O=C(Nc1ccccc1)OCC1CCN(C2Cc3ccccc3C2)CC1`, the IC50 on Acetylcholinesterase was over 100 µM; on Cholinesterase it was 1.43 µM; in experiment [1] it was over 100 µM; in experiment [2], over 100 µM.
As to `CC(C)c1ccc(NC(=O)OC2CCN(Cc3ccccc3)CC2)cc1`, the IC50 is over 100 µM on Acetylcholinesterase, 1.74 µM on Cholinesterase, over 100 µM in experiment [1] and over 100 µM in experiment [2].
In the case of `O=C(Nc1ccccc1)OCC1CCCN(C2Cc3ccccc3C2)C1` (stereo unspecified), the IC50 was over 100 µM against Acetylcholinesterase, 0.18 µM against Cholinesterase, over 100 µM in experiment [1] and over 100 µM in experiment [2].
For `OCC1CCN(Cc2ccccc2)CC1`, the IC50 (at Acetylcholinesterase; at Cholinesterase; in experiment [1]; in experiment [2]) was over 100 µM in each case.
`CC(C)c1ccc(NC(=O)OC2CCCN(Cc3ccccc3)C2)cc1` (stereo unspecified): the IC50 is over 100 µM at Acetylcholinesterase, 3.25 µM at Cholinesterase, over 100 µM in experiment [1] and 29.3 µM in experiment [2].
Take `CCN(C)C(=O)OCC1CCN(C2Cc3ccccc3C2)CC1`: the IC50 against Acetylcholinesterase was over 100 µM; at Cholinesterase, 4.46 µM; in experiment [1], over 100 µM; in experiment [2] it was over 100 µM.
For `C#CCN1CCCC(OC(=O)Nc2ccc(C(C)C)cc2)C1` (stereo unspecified), the IC50 on Acetylcholinesterase is over 100 µM; against Cholinesterase, over 100 µM; in experiment [1], over 100 µM; in experiment [2] it was 71.8 µM.
On to `CCN(C)C(=O)OCC1CCN(Cc2ccccc2)CC1`, for which the IC50 against Acetylcholinesterase is 72 µM; against Cholinesterase, 46 µM; in experiment [1], over 100 µM; in experiment [2] it was over 100 µM.
On to `CCN(C)C(=O)OC1CCCN(Cc2ccccc2)C1` (stereo unspecified), for which the IC50 against Acetylcholinesterase was over 100 µM; on Cholinesterase, 21 µM; in experiment [1], over 100 µM; in experiment [2] it was over 100 µM.
Regarding `C#CCN1CCC(COC(=O)Nc2ccccc2)CC1`, the IC50 was over 100 µM on Acetylcholinesterase, 14.4 µM against Cholinesterase, over 100 µM in experiment [1] and 10.3 µM in experiment [2].
Consider `C#CCN1CCC(O)CC1`, for which the IC50 (against Acetylcholinesterase; on Cholinesterase; in experiment [1]; in experiment [2]) was over 100 µM each time.
In the case of `O=C(Nc1ccccc1)OC1CCN(C2Cc3ccccc3C2)CC1`, the IC50 is 19.2 µM at Acetylcholinesterase, 18.1 µM against Cholinesterase, over 100 µM in experiment [1] and over 100 µM in experiment [2].
`OC1CCCN(C2Cc3ccccc3C2)C1` (stereo unspecified): the IC50 (against Acetylcholinesterase; against Cholinesterase; in experiment [1]; in experiment [2]) was over 100 µM throughout.
With `CCN(C)C(=O)OCC1CCCN(C2Cc3ccccc3C2)C1` (stereo unspecified), the IC50 on Acetylcholinesterase was over 100 µM; against Cholinesterase it was 9.39 µM; in experiment [1], over 100 µM; in experiment [2], over 100 µM.
As to `C#CCN1CCCC(O)C1` (stereo unspecified), the IC50 (against Acetylcholinesterase; on Cholinesterase; in experiment [1]; in experiment [2]) was over 100 µM each time.
Regarding `C#CCN1CCCC(CO)C1` (stereo unspecified), the IC50 (against Acetylcholinesterase; on Cholinesterase; in experiment [1]; in experiment [2]) was over 100 µM each time.
Take `C#CCN1CCCC(COC(=O)Nc2ccccc2)C1` (stereo unspecified): the IC50 against Acetylcholinesterase was over 100 µM; against Cholinesterase, 29.6 µM; in experiment [1], over 100 µM; in experiment [2] it was over 100 µM.
